The values that follow come from ChEMBL document CHEMBL3525967, “In vitro glucuronidation of the antibacterial triclocarban and its oxidative metabolites” (Drug Metab Dispos, 2012).

The test system of one data set is Liver microsome. The data set is described as follows: Drug metabolism in Sprague-Dawley rat liver microsomes assessed as glucuronidation incubated for 5 mins prior to UDPGA addition measured after 5 to 30 mins by LC-UV analysis. In kind it is ADME. An outline of the steps:
(§1)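 Microsomes or Sf-9 Supersomes (5 µg protein in 200 µL 100 mM potassium phosphate pH 7.4) pre-treated with alamethicin on ice 15 min; substrate 10 µM final (2% DMSO), MgCl2 and saccharolactone 10 mM each; 5 min preincubation at 37 °C, then UDPGA to start. Samples taken at 5, 10, 15, 30 min (or 2, 5, 10, 15 min) into ACN with internal standard; LC-UV-ESI-MS/MS.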
(In general: Microsomes from liver hold many membrane-bound enzymes, among them those of drug oxidation.)

The target of data set [1] is T1, UDP-glucuronosyltransferase 1A7 (Homo sapiens, UniProt Q9HAW7).
T1 sequence (Q9HAW7 whole entry): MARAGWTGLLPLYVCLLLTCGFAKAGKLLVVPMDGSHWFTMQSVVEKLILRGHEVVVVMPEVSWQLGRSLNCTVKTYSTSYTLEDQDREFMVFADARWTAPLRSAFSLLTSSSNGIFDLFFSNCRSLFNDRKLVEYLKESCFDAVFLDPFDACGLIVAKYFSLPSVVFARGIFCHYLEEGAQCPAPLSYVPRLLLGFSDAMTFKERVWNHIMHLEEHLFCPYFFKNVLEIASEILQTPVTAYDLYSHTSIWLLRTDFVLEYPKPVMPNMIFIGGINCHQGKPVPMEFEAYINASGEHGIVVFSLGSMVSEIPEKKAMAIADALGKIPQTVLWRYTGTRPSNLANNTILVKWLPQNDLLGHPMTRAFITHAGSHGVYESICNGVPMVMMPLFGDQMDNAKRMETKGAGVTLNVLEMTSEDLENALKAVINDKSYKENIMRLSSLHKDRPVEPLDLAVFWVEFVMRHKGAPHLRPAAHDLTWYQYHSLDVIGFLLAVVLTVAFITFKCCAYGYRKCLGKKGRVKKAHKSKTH
Nature of the data set: Drug metabolism assessed as human UGT1A7-mediated glucuronidation expressed in baculovirus infected insect sf9 cells incubated for 5 mins prior to UDPGA addition measured after 5 to 30 mins by LC-UV analysis. In kind it is ADME. Put shortly:
as §1

The target of data set [2] is T2, UDP-glucuronosyltransferase 1A10 (Homo sapiens, UniProt Q9HAW8).
T2 sequence (Q9HAW8 whole entry): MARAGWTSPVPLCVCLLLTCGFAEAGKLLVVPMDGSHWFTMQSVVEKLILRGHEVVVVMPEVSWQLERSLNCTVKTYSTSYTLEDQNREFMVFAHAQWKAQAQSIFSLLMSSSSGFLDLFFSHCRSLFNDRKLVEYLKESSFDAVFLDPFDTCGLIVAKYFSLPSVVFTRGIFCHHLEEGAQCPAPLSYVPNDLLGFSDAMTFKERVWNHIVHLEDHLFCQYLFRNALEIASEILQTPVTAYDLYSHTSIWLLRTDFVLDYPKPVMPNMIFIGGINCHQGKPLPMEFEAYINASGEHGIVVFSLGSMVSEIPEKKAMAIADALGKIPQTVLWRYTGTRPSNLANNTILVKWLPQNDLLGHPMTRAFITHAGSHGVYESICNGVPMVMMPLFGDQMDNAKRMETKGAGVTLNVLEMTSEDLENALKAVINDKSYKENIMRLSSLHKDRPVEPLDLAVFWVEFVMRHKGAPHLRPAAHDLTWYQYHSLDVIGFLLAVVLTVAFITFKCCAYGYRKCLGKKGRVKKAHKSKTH
The data set is described as follows: Drug metabolism assessed as human UGT1A10-mediated glucuronidation expressed in baculovirus infected insect sf9 cells incubated for 5 mins prior to UDPGA addition measured after 5 to 30 mins by LC-UV analysis. Type of data set: ADME. An outline of the steps:
as §1

For data set [3], the target named is T3, UDP-glucuronosyltransferase 2B4 (Homo sapiens, UniProt P06133).
T3 sequence (P06133 whole entry): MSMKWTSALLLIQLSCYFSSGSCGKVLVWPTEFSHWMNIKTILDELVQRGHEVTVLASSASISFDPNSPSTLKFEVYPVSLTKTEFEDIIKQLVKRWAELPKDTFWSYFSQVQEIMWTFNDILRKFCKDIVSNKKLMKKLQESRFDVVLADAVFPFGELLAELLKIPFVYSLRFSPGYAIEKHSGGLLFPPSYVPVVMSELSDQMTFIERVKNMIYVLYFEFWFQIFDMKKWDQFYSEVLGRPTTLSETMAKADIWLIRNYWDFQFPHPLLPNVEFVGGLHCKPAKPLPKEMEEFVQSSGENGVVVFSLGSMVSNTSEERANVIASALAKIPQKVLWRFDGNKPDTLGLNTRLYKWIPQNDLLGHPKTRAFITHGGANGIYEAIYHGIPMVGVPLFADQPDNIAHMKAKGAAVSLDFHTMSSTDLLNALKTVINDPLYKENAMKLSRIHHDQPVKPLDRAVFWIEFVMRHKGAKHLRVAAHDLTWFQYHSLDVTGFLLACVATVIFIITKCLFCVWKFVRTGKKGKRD
Nature of the data set: Drug metabolism assessed as human UGT2B4-mediated glucuronidation expressed in baculovirus infected insect sf9 cells incubated for 5 mins prior to UDPGA addition measured after 5 to 30 mins by LC-UV analysis. Type of data set: ADME. Put shortly:
as §1

For data set [4], the target named is T4, UDP-glucuronosyltransferase 2B7 (Homo sapiens, UniProt P16662).
T4 sequence (P16662 whole entry): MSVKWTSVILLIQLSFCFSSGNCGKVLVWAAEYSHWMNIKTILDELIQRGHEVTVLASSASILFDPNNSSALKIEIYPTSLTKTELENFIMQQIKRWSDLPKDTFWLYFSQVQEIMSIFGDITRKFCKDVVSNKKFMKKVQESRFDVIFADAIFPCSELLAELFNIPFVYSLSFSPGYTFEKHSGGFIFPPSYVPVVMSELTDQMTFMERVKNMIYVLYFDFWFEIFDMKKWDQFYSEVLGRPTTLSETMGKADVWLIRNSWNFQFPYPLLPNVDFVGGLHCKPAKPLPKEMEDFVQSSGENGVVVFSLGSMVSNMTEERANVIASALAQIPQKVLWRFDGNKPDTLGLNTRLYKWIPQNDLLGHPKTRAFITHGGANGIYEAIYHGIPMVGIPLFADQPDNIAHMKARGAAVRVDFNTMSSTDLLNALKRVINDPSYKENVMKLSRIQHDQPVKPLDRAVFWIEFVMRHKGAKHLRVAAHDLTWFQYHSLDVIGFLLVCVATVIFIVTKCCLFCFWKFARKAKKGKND
Nature of the data set: Drug metabolism assessed as human UGT2B7-mediated glucuronidation expressed in baculovirus infected insect sf9 cells incubated for 5 mins prior to UDPGA addition measured after 5 to 30 mins by LC-UV analysis. Type of data set: ADME. Put shortly: as §1

Data set [5] can be described thus: Drug metabolism in microsomes (unknown origin) assessed as retention time at 10 uM by LC-UV-MS method. Type of data set: ADME, Microsome. An outline of the steps: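 Retention times were measured on a C18 column (2 × 100 mm, 2.2 µm) at 300 µL/min. Solvent A was 25 mM ammonium acetate with 0.1% acetic acid; solvent B was ACN. Gradient: 30% B isocratic for 2 min, convex 30–85% B to 7.5 min, then […]. Detection was UV at 265 nm and ESI-MS in SRM mode.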

In the case of `O=C(Nc1ccc(Cl)c(O)c1)Nc1ccc(Cl)c(Cl)c1`, the Drug metabolism is 8700 pmol/min/mg with Liver microsome; 1700 pmol/min/mg in data set [1]; “BLD” in data set [2] (BLD = below limit of detection); “metabolite_not_detected” in data set [3]; “metabolite_not_detected” in data set [4].

With `O=C(Nc1ccc(Cl)cc1)Nc1cc(Cl)c(Cl)cc1O`, the Drug metabolism with Liver microsome is reported as 5500 pmol/min/mg; in data set [1], 1100 pmol/min/mg; in data set [2], 280 pmol/min/mg; in data set [3], “metabolite_not_detected”; in data set [4] (BLD = below limit of detection), “BLD”.

`O=C(Nc1ccc(Cl)c(Cl)c1)Nc1ccc(Cl)cc1O`: the Drug metabolism is listed as 2600 pmol/min/mg in the data set with Liver microsome; 870 pmol/min/mg in data set [1]; 210 pmol/min/mg in data set [2]; “metabolite_not_detected” in data set [3]; “BLD” in data set [4] (BLD = below limit of detection).

`O=C(Nc1ccc(Cl)cc1)Nc1ccc(Cl)c(Cl)c1` [TRICLOCARBAN]: the Retention_time in data set [5] was determined as 5.1 min.
